Here are results for five compounds from publication PMC6648324 (ACS Omega, 2019).

“And” between values parts separate entries of the source, which are not always exact repeats. Equal values may be shown once. Read-outs that look alike come from different tables or passages of the source.

Series [1] in a line: Spectrophotometric titrations with FeNTA at pH 7.4. It counts as physicochemical. To be noted: CH3OH/H2O (80/20 w/w), pH = 7.4 (HEPES), I = 0.1 M, 25.0(2) °C, nc = no complexation. The method, boiled down: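 FeNTA made fresh from Fe(III) and solid NTA (~1:1, slight NTA excess) with a few drops of HClO4, then brought to pH 7.4 with 0.1 M HEPES. Flavone (stock ~10−5 M range) in 0.1 M HEPES pH 7.4 CH3OH/H2O was titrated with FeNTA. UV-vis spectra recorded at 25.0(2) °C, l = 1 cm. Constants fitted with Specfit. Ternary complexes checked by negative-mode ESI-MS.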

The conditions of series [2]: CH3OH/H2O (80/20 w/w); I = 0.1 M (NEt4ClO4); 25.0(2) °C; [H^+] = 10^–2 M; cited from earlier work.
Series [3] can be described thus: Diffusion-ordered spectroscopy NMR. In kind it is physicochemical.
A short description of series [4]: UV–vis absorption spectrophotometric titrations versus pH. In kind it is physicochemical. The settings on record: CH3OH/H2O (80/20 w/w); I = 0.1 M (NEt4ClO4); T = 25.0(2) °C. The method, boiled down:
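Flavone at 10−5−10−4 M in CH3OH/H2O was acidified, then titrated with base over 2 < pH < 12, with full equilibration after each addition. Spectra taken through a quartz immersion probe (l = 1 cm). Specfit analysis gave the 6-OH protonation constants and the spectra of the protonated species.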

A short description of series [5]: Stability of the flavone toward oxidation during the kinetic measurements. It counts as physicochemical. The settings on record: acidic conditions; CH3OH/H2O (80/20 w/w).
The nature of series [6]: Cyclic voltammetry in DMSO. In kind it is physicochemical. The settings on record: 200 mV s^–1. An outline of the steps:
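Flavone at ~2−2.5 mM in DMSO with 0.1 M n-Bu4NPF6 under Ar at 25 °C. Three-electrode cell: polished glassy carbon disk (0.07 cm2) working electrode, Pt wire counter, KCl(3 M)/Ag/AgCl reference (+210 mV vs NHE). Sweep rates 50 mV s−1 to 6 V s−1; peak potentials read at 200 mV s−1. E1/2 taken from the […] reduction wave.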

For series [7] the following is noted: cited from earlier work.

In the case of `COc1ccc(-c2cc(=O)c3c(O)c(OC)c(OC)cc3o2)cc1` [salvigenin, reference compound], the “log K*L·FeNTA (3σ), stability constant of the ferric NTA complex” value in series [1] was 5.8(7). Besides, the “log K*FFe, conditional stability constant of the ferric complex” value (“log K*FFe” below) in series [2] is on record as 5.8(2).

Take `COc1ccc(-c2cc(=O)c3c(O)c(O)c(OC)cc3o2)cc1` [FOMe, ladanein]: the “log K*L·FeNTA (3σ), stability constant of the ferric NTA complex” value in series [1] was 4.7(4); in series [1] (listed as FOMe/ladanein), 4.7(4) and 4.9(6). In addition, the “D0, diffusion coefficient” value in series [3] is on record as 2.34 × 10^–6 cm^2 s^–1. Besides, the “log K^h (±σ), protonation constant (6-OH group)” value in series [4] is 10.33(5). Also, the “log K*FFe” value in series [2] is 6.0(3). Besides, the “stability of the free ligand in the absence of Fe(III)” value in series [5] was “remained unaltered over a long period”. Further, in series [6], the “E1/2 of the quasireversible signal (carbonyl)” value is given as −1.93 V/KCl(3 M)/Ag/AgCl.

Take `O=c1cc(-c2ccccc2)oc2ccccc12` [F, 2-phenyl-chromone, reference compound]: the “E1/2 of the quasireversible signal (carbonyl)” value in series [6] was −1.59 V/KCl(3 M)/Ag/AgCl.

Consider `O=c1cc(-c2ccccc2)oc2cccc(O)c12` [5-OH-flavone], for which the “pKa (5-OH)” value in series [7] (CH3OH/water 1/1 w/w) is 11.34; in series [7] (dioxane/water 1/1 w/w), 11.44.

Regarding `O=c1cc(-c2ccc(O)cc2)oc2cc(O)cc(O)c12` [apigenin], in series [2], the “log K*FFe” value is given as 5.5(1).
